In PMC5415879 (Molecular Pharmaceutics, 2017):
Where no end group is shown, it is not given here.

Columns and labels:
Type in all cases: physicochemical
[1] = Particle morphology and size by transmission electron microscopy; conditions: 0.1 mg/mL in HEPES 10 mM, negative staining with 2% uranyl acetate
How it was run: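 Applies to peptide–pNIPAm self-assembled particles. Samples at 0.1 mg/mL in 10 mM HEPES are applied to prewarmed carbon-coated copper grids for 2 min, and excess liquid is blotted off with filter paper. Grids are negatively stained with 2% uranyl acetate for 45 s and dried 10 min at room temperature. Morphology and size are then read from TEM images.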

[2] = Particle morphology by atomic force microscopy; conditions: nanostructures immobilized on poly-L-lysine coated mica, room temperature
[3] = Critical aggregation concentration, Nile red assay; conditions: Nile red fluorescence (Ex550/Em635), PBS pH 7.4, 0.1 to 500 μg/mL, overnight incubation at room temperature; intersection of two linear fits

Substance	particle size by TEM [1]	particle diameter by AFM [2] [nm]	critical aggregation concentration (CAC) [3]
HPV16 E7_43–57-poly(DMAm) [HPV-pDMAm]	no particles		
OVA250–264-poly(NIPAm) [OVA-pNIPAm]	20–80 nm		
Ac-AAVVLLLWGQAEPDRAHYNIVTF [HPV-SA]		~100	ca. 15 μM
HPV16 E7_43–57-poly(NIPAm) [HPV-pNIPAm]	20–80 nm		
